Compounds with a hit are over-represented: about 2.1% of the library has one in this group of screens.
HKDC1 inh: HKDC1 hexokinase inhibitors, primary screen, biochemical, fluorescence, uHTS | inhibition, % at 20 µM | actives 0.16% (n = 340,000) | recombinant HKDC1, G6PDH/diaphorase resazurin coupled fluorescence | Q2TB90;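 active = inhibition above about 35% when tested at 20 µM, limit read from the data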;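 note: plate controls were DMSO wells with enzyme for no effect and DMSO wells lacking enzyme for full effect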
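Assay system: in-house recombinant HK5 (HKDC1) enzyme. Input: HKDC1 at 5 µg/mL. Medium: Tris pH 8.0 buffer with MgCl2, Tween-20, BSA, BME. Dosing: single 20 µM dose. Schedule: 90 min reaction incubation at room temperature, dark. Signal: resazurin-to-resorufin fluorescence via G6PDH and diaphorase coupling, 525/613 nm. Controls: DMSO-enzyme wells negative, buffer-substituted wells positive.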
aDG glyco act: activators of alpha-DG glycosylation, primary screen, uHTS, Pro5-aDG cells, AlphaScreen | alpha-DG glycosylation AlphaScreen (IIH6); 0% Pro5, 100% B10-LARGE cell signal | activation, % at 10 µM | AID 624168, 2012 | actives 0.22% (n = 360,000);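 active = activation of at least 8% versus controls, or a plate z-score of at least 8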;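 note: Pro5 are CHO cells carrying HIG-tagged alpha-DG that lacks glycosylation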
B2AR ag: beta2AR agonists driving receptor internalization, primary screen, cell-based, FAP fluorogen, flow cytometry. Am2.2-beta2AR cells. actives 0.43% (n = 340,000). Beta-2 adrenergic receptor (Homo sapiens), P07550. response, % (concentration not given with the values);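 active = response above a set limit, near 3 SD of response in nonfluorescent compounds, cut at about 42% in these data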
Target sequence (P07550 whole entry, looked up): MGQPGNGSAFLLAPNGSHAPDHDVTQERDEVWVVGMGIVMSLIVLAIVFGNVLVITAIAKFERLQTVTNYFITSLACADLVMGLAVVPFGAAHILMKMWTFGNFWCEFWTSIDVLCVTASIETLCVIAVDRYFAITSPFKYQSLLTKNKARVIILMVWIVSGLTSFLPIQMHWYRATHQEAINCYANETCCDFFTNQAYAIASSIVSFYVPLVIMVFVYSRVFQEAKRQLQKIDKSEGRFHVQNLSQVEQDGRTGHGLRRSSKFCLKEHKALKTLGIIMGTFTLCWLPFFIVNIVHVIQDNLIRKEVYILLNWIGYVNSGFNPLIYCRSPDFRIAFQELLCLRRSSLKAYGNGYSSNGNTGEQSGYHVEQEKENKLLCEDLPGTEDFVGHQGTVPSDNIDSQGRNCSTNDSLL
PfGluPho inh: PfG6PD enzyme inhibitors, primary screen, biochemical, fluorescence intensity, uHTS. PfGluPho enzyme, NADPH resazurin-diaphorase fluorescence. inhibition, % at 20 µM. actives 0.78% (n = 350,000). AID 504690, 2011;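 active = inhibition reaching at least a set limit at 20 µM in the primary screen, cut at about 59% in these data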;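 note: 0% = DMSO wells with substrate and 100% = DMSO wells lacking glucose-6-phosphate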
UCH37 inh: inhibitors of human UCH37 deubiquitinase, primary screen, biochemical, Ub-AMC cleavage, fluorescence; purified proteasome/UCH37; actives 0.33% (n = 330,000); inhibition, % (no concentration beside the values); Ubiquitin carboxyl-terminal hydrolase isozyme L5 (Homo sapiens), Q9Y5K5;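 active = mean inhibition over replicate wells above about 20%, limit read from the data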;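 note: 0% = compound-free wells with enzyme and 100% = wells lacking proteasome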
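Signal – fluorescence, ex 355 nm, em 460 nm · System – Proteasome-bound UCH37 · Input – 0.15 nM proteasome as dispensed · Timing – 30 min preincubation with enzyme, 25 min cleavage at room temperature · Read-out basis – percent inhibition of cleavage signal versus uninhibited and no-proteasome wells · Medium – Tris-HCl pH 7.4 with ATP-MgCl2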
H9c2 protect: cardioprotection against H2O2-induced cell death, primary screen, uHTS, H9c2 cells, ATPLite luminescence | AID 588492, 2011 | protection from H2O2 cell death, % at 20 µM | actives 0.63% (n = 360,000) | H9c2 cardiomyocytes, H2O2 injury protection, 2 h;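 active = compounds giving at least 50% protection of heart cells from peroxide-induced death in the single-dose screen, raw or plate-pattern-corrected value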;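 note: 0% = DMSO wells with peroxide and 100% = DMSO wells without peroxide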
Numbers without * were called inactive; i = inactive; / = no result shown.

SMILES	HKDC1 inh	aDG glyco act	B2AR ag	PfGluPho inh	UCH37 inh	H9c2 protect
CCOc1ccc(N=Cc2ccc(N(C)C)cc2)c(O)c1	/	4	/	51	/	-12
Cc1cc(C)cc(OCC(=O)Nc2cccc(-c3nnc(-c4ccco4)o3)c2)c1	10	0	26	1	2	54*
CC(Cc1ccccc1)=NNC(=O)CCCC(=O)NN=C(C)Cc1ccccc1	/	/	/	/	3	/
O=C1c2ccccc2C(=O)N1/N=C/c1ccc(O)c(O)c1O	1	0	-6	98*	/	19
O=C(/C=C\c1cn(-c2ccccc2)nc1-c1ccc2c(c1)OCCO2)N1CCOCC1	-2	0	8	3	2	60*
O=C(NN=Cc1ccc(N2CCOCC2)cc1)c1cccs1	/	/	/	/	-5	/
O=c1[nH]c2ccccc2c2cn(-c3ccccc3)nc12	15	0	-11	64*	-9	-10
Cc1cc(C)c2ccc(N)nc2c1O	-23	-1	17	-25	1	60*
O=C(NN=Cc1cn(-c2ccccc2)nc1-c1cc2ccccc2o1)c1c[nH]c2ccccc12	/	/	/	/	-6	/
O=C(COc1cccc2c1CCNC2=O)Nc1ccc(F)cc1	1	0	-2	18	-2	51*
Cc1ccc(CN(C)C(=O)COC(=O)CSc2ccc([N+](=O)[O-])cc2)cc1	0	0	-1	53	3	-4
C[C@H](O)[C@@H]1CN2CCc3c([nH]c4ccc(-c5ccc6c(c5)OCO6)cc34)[C@@H]2C[C@@H]1N(C)C(=O)Nc1ccc(F)cc1	/	0	/	10	/	-24
O=C1CC(=O)N(CCNc2ncc(C(F)(F)F)cc2Cl)C(=O)N1	-3	0	4	-22	2	0
CC(C)CN(C(=O)c1ccc(N2CCCC2=O)cc1)c1c(N)n(Cc2ccccc2)c(=O)[nH]c1=O	1	0	6	-1	-2	-4
CCNC1=C(Cl)C(=O)c2ccccc2C1=O	-3	12*	-4	-105	-1	-21
CN(N=Cc1ccc(C(C)(C)C)cc1)C1=NCCN1	/	/	/	/	0	/
COC(=O)[C@@]1(Cc2ccccc2)[C@H]2c3cc(C(=O)N4CCCC4)n(CCSCCO)c3C[C@H]2CN1C(=O)c1ccccc1	/	/	/	/	0	/
COc1ccccc1N1CCN(N=Cc2cccnc2)CC1	/	/	/	/	1	/
O=C(COc1ccccc1)N=C1SC2CS(=O)(=O)CC2N1c1cccc(F)c1 (stereo not given)	-1	0	48*	-6	4	0
O=C1ON=C(c2ccccc2)/C1=C/c1ccc(-c2ccccc2[N+](=O)[O-])o1	28	0	96*	54	7	-9
O=C(c1ncn(Cc2ccccc2)c1C(=O)N1CCN(c2ccccc2)CC1)N1CCN(c2ccccc2)CC1	4	0	-4	10	1	5
COc1cccc(NC(=O)C(=O)NN=Cc2ccc3c(c2)OCO3)c1	/	/	/	/	5	/
CC(C)c1ccc(C=NNC(=O)C2CCCC2)cc1	/	/	/	/	4	/
CN(C)c1ccc(CC2C(=O)Nc3ccccc32)cc1 (stereo not given)	5	0	0	83*	7	5
COc1ccc(C=NNC(=O)CN2CCN(Cc3ccccc3)CC2)cc1Br	/	/	/	/	4	/
SMILES	HKDC1 inh	aDG glyco act	B2AR ag	PfGluPho inh	UCH37 inh	H9c2 protect
Clc1cccc(-c2ccc(C=Nn3cnnc3)o2)c1	/	/	/	/	5	/
CC(=NNc1ncc(Cl)cc1Cl)c1ccc(OC(F)F)cc1	/	/	/	/	2	/
CCCCC[C@H]1CN(C2CCCCC2)C(=O)[C@@H]1CC(=O)NCc1ccccc1	-2	0	-3	6	32*	-4
CC(=NNC(=O)CC(C)C)c1ccc(Cl)c(Cl)c1	/	/	/	/	1	/
Cn1c(/C=C/c2cccc(Br)c2)nc2ccccc2c1=O	4	0	-10	5	-33	18
CCOC(=O)N1CCN(c2cc(NCCC(=O)O)c3c4c(onc24)-c2ccccc2C3=O)CC1	37*	-1	-6	38	27*	-1
C/C(=N\NC(=O)CSCc1ccccc1Cl)c1cc(O)ccc1O	-13	1	4	-15	/	51*
Cc1ccc(NC(=O)CN2C(=O)N/C(=C/c3cc(C)n(-c4ccc(C(=O)O)cc4)c3C)C2=O)cc1	-6	0	-2	-12	10	13
CCOc1ccc(OCCC(=O)NNC(=O)c2cc(OC)c(OC)c(OC)c2)cc1	-6	0	83*	5	-1	-4
COc1cc(/C=N/n2nnnc2Nc2ccccc2)cc(OC)c1OC	-1	-1	-3	7	/	85*
COc1ccc(C=NN(CCC(=O)NC(C)(C)C)C2=NS(=O)(=O)c3ccccc32)cc1	/	/	/	/	-17	/
Nc1ccccc1N=c1ssnc1Cl	-3	0	-15	59	-17	15
COc1ccc(-c2cc(=O)c3ccccc3[nH]2)cc1	-4	0	-5	15	-6	56*
C=CCn1cnc2c(c1=O)c1nc3ccccc3nc1n2/N=C/c1cccc(OC)c1OC	20	-1	-8	18	/	74*
Cc1ccc(S(=O)(=O)Nc2ccc(O)c3ncccc23)cc1	13	1	1	22	6	52*
CCOC(=O)c1cc([N+](=O)[O-])c([N+](=O)[O-])cc1NC(C)=O	30	0	74*	19	7	-11
Cc1sc2nc(SCC(=O)N(C)C)[nH]c(=O)c2c1C	-2	0	2	9	3	73*
CCOC(=O)/C(C#N)=C/C=C1/C=CC=CN1C	1	0	-5	0	20*	0
CN1CCN(N=Cc2ccc(Br)cc2)CC1	/	/	/	/	0	/
O=c1cc(-c2ccccc2F)nc(-c2ccccc2F)o1	2	0	6	-5	-1	11
Cn1c(=O)c2c(nc(CN3CCN(C(=O)c4ccco4)CC3)n2CCCc2ccccc2)n(C)c1=O	-2	0	-14	12	3	52*
COc1ccc(C(C)=NNC(=O)CNC(=O)c2cccnc2)cc1OC	/	/	/	/	3	/
CCN(CC)S(=O)(=O)c1ccccc1C=NO	/	/	/	/	3	/
